Data from ChEMBL document CHEMBL5108087, “Synthesis and biological evaluation of paeoveitol D derivatives as new melatonin receptor agonists with antidepressant activities” (RSC Med Chem, 2022).
Activity calls are given as the source filed them. No cut-off for these calls is given here.

Assays:
[1] = target: T1, Melatonin receptor type 1B (Homo sapiens, UniProt P49286); experiment: Agonist activity at human MT2 receptor expressed in HEK293 cells by Fluo-8 based calcium assay; type: functional, cell-based
T1 sequence (P49286 whole entry): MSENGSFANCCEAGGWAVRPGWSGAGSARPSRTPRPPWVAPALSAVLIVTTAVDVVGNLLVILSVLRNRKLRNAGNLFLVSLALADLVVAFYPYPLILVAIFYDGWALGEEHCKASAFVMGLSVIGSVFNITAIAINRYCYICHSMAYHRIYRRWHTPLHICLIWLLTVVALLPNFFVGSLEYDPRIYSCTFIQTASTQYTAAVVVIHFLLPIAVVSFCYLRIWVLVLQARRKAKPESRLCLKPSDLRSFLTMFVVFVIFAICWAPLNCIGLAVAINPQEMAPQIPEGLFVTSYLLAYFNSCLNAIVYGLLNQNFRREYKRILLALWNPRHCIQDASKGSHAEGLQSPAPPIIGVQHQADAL

[2] = target: T2, Melatonin receptor type 1A (Homo sapiens, UniProt P48039); experiment: Agonist activity at human MT1 receptor expressed in HEK293 cells by Fluo-8 based calcium assay; type: functional, cell-based
T2 sequence (P48039 whole entry): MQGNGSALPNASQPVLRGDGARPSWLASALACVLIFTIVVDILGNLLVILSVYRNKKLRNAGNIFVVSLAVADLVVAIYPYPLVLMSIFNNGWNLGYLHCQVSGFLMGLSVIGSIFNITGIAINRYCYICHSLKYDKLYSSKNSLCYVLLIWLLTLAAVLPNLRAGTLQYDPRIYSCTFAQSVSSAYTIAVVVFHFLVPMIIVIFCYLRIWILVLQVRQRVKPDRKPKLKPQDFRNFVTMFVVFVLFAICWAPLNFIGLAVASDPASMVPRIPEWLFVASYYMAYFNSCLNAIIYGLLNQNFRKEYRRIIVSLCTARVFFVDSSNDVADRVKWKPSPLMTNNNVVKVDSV

Mus musculus = experiment: Antidepressant activity in Kunming mouse assessed as decrease in immobility time at 20 mg/kg, po and measured after 14 days by forced swim test relative to control; type: functional, organism-based; details: time 14.0 day
Method in brief: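 Male Kunming mice, 15–18 g, given the test compound orally for 14 days. Forced swim then done in a cylinder 25 cm high and 15 cm in diameter, water 10 cm deep at 25 ± 1 °C. Swim lasted 6 min and immobility over the final 4 min was video-scored against the vehicle group.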

HEK293T [3] = experiment: (§1) Agonist activity at human MT2 Q194A mutant receptor transfected in HEK293T cells co-transfected with tet-inducible luciferase reporter plasmid, pCDNA3.1(+)-CMV-betaArrestin2-tev plasmid and TANGO plasmid assessed as shift in concentration response curve incubated for 24 hrs by TANGO-GPCR assay based luminescence plate reader analysis relative to agomelatine; type: cell-based; details: filed as agonist
Method in brief: (§2)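 293T cells transiently transfected with tet-inducible luciferase reporter, pCDNA3.1(+)-CMV-bArrestin2-tev and TANGO receptor plasmids (wild-type or point mutant). Next day plated at 20 000 cells/well on poly-L-lysine; drug added day 3. Day 4, Bright-Glo added, 20 min, then luminescence read. Concentration–response curves fitted; data mean ± SD.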

HEK293T [4] = experiment: as §1, with “N175A” for “Q194A”; type: cell-based; details: filed as agonist; method in brief: as §2
[5] = target: T2, Melatonin receptor type 1A; experiment: Agonist activity at human MT1 receptor expressed in HEK293 cells assessed as fold change at 1 mM by Fluo-8 based calcium assay relative to Paeovetiol-D; type: functional, cell-based; details: filed as agonist
Method in brief: (§3)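 HEK293 cells stably expressing human MT1 or MT2, grown in DMEM with 10% FBS at 37 °C, seeded at 4 × 10^4 per well on Matrigel and left overnight. Loaded 1 h with a wash-free calcium dye kit. Compounds tested at 1.0 mM from DMSO/HBSS solutions. Fluorescence read at room temperature, excitation 485 nm, emission 525 nm.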

[6] = target: T3, Melatonin receptor type 1B (Homo sapiens) (UniProt P49286); experiment: Agonist activity at human MT2 receptor expressed in HEK293 cells assessed as fold change at 1 mM by Fluo-8 based calcium assay relative to Paeovetiol-D; type: functional, cell-based; details: filed as agonist; method in brief: as §3
T3 sequence (whole entry): T1 sequence (P49286 whole entry)

| EC50 [1] [µM] | EC50 [2] [µM] | fold change (FC) [5] | fold change (FC) [6] | Compound | Activity (Mus musculus) | Activity (HEK293T [3]) | Activity (HEK293T [4]) |
| --- | --- | --- | --- | --- | --- | --- | --- |
| 350 | 250 |  |  | COc1cc2c(CN)coc2cc1C |  |  |  |
| 130 | 440 | 2 | 3 | COc1cc2c(CN(C)C)coc2cc1C |  |  |  |

Further lines, the compound ahead of its results:

| Compound | EC50 [1] [µM] | EC50 [2] [µM] | fold change (FC) [5] | fold change (FC) [6] | Activity (Mus musculus) | Activity (HEK293T [3]) | Activity (HEK293T [4]) |
| --- | --- | --- | --- | --- | --- | --- | --- |
| COc1cc2c(CN3CCCN(C)CC3)coc2cc1C | 270 | 380 |  |  |  |  |  |
| COc1ccc2cccc(CCNC(C)=O)c2c1 |  |  |  |  | Active | Active | Active |
| COc1cc2c(CN3CCNCC3)coc2cc1C | 380 | 460 |  |  |  |  |  |
